What was measured:
Mus musculus [1] = assay: Compound was administered at a dose of 30 mg/kg/day to evaluate the percentage reduction in plasma triglyceride (TG) after 6 days of treatment in db/db mice via oral gavage; Not significant.; format: functional, organism-based
How it was run: (§1)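 Male C57BL/KsJ-db/db mice, 8 weeks old, 4–6 per group, given compound orally once daily for 6 days; vehicle controls received 0.5% CMC (10 mL/kg); rosiglitazone 30 mg/kg as standard. On the last day, retro-orbital blood was taken 1 h post-dose. Plasma glucose and triglyceride were measured by kits. % reduction = [1 − (TT/OT)/(TC/OC)] × 100, using day-0 and control values; mean ± SE, ANOVA, P<0.05.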

Mus musculus [2] = assay: Percentage reduction in plasma glucose after 6 days p.o. dosing at 30 mg/kg in db/db mice.; format: functional; details: route oral; how it was run: as §1
Mus musculus [3] = assay: Compound was administered at a dose of 30 mg/kg/day to evaluate the percentage reduction in plasma triglyceride (TG) after 6 days of treatment in db/db mice via oral gavage.; format: functional; how it was run: as §1
Mus musculus [4] = assay: Compound was administered at a dose of 100 mg/kg/day to evaluate the percentage reduction in plasma glucose(PG) after 6 days of treatment in db/db mice via oral gavage.; format: functional; how it was run: as §1
Mus musculus [5] = assay: Compound was administered at a dose of 100 mg/kg/day to evaluate the percentage reduction in plasma triglyceride (TG) after 6 days of treatment in db/db mice via oral gavage.; format: functional; how it was run: as §1
Mus musculus [6] = assay: Compound was administered at a dose of 100 mg/kg/day to evaluate the percentage reduction in plasma triglyceride (TG) after 6 days of treatment in db/db mice via oral gavage; Not significant.; format: functional, organism-based; how it was run: as §1

Row | SMILES | Reduction (Mus musculus [2]) [%] | Reduction (Mus musculus [3]) [%] | also measured
1 | O=C1NC(=O)C(Cc2ccc(OCC3CN(c4ccccn4)CCO3)cc2)S1 (configuration not stated) [listing 1 of 2 here] | – | – | Reduction (Mus musculus [1]): Not significant
2 | O=C1[N-]C(=O)C(Cc2ccc(OC[C@@H]3CCCN3c3ccccn3)cc2)S1.[Na+] (some centres not stated) | 65.5 | – | –
3 | Cc1cc(N2CCC[C@H]2COc2ccc(CC3SC(=O)NC3=O)cc2)nc2ccccc12 (some centres not stated) | 40.5 | 66.25 | –
4 | O=C1NC(=O)/C(=C/c2ccc(OCC3CN(c4ccccn4)CCO3)cc2)S1 (configuration not stated) | – | – | Reduction (Mus musculus [1]): Not significant
5 | O=C1NC(=O)C(Cc2ccc(OCC3CN(c4ccccn4)CCO3)cc2)S1 (configuration not stated) [listing 2 of 2 here] | 57.5 | – | –
6 | O=C1[N-]C(=O)C(Cc2ccc(OC[C@@H]3CCCN3c3ccc4ccccc4n3)cc2)S1.[Na+] (some centres not stated) | 61.5 | 24.75 | –
7 | O=C1NC(=O)C(Cc2ccc(OC[C@@H]3CCCN3c3ccccn3)cc2)S1 (some centres not stated) | 52.25 | 65.5 | –
8 | Cc1cc(N2CCC[C@H]2COc2ccc(CC3SC(=O)NC3=O)cc2)nc2ccccc12.O=C(O)/C=C\C(=O)O (some centres not stated) | – | 53 | –
9 | O=C1NC(=O)/C(=C/c2ccc(OCCN3CCN(c4ccccn4)CC3)cc2)S1 | – | – | Reduction (Mus musculus [4]): 35.75%; Reduction (Mus musculus [5]): 69.75%
10 | CN(CCOc1ccc(CC2SC(=O)NC2=O)cc1)c1ccccn1 (stereo in doubt; form 2) [ROSIGLITAZONE] | – | 40.21 | Reduction (Mus musculus [2]; 30 mg/kg): 35%
11 | Cl.O=C1NC(=O)C(Cc2ccc(OC[C@@H]3CCCN3c3ccc4ccccc4n3)cc2)S1 (some centres not stated) | 15.75 | – | –
12 | O=C1NC(=O)/C(=C/c2ccc(OC3CCN(c4ccccn4)CC3)cc2)S1 | – | – | Reduction (Mus musculus [4]): 38%; Reduction (Mus musculus [5]): 40.25%
13 | O=C1[N-]C(=O)/C(=C/c2ccc(OC[C@@H]3CCCN3c3ccccn3)cc2)S1.[Na+] | 56.5 | 56 | –
14 | O=C1NC(=O)/C(=C/c2ccc(OC[C@@H]3CCCN3c3ccc4ccccc4n3)cc2)S1 | – | – | Reduction (Mus musculus [4]): 63.75%; Reduction (Mus musculus [6]): Not significant
